Test [1] concerns HL-60. Put plainly: Cytotoxicity against human HL60 cells assessed as cell growth inhibition after 72 hrs by alamar blue assay. As to conditions: HL-60, 72 h. The format is functional, cell-based. In a few lines: (§1)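 Tumour lines and MRC-5 fibroblasts obtained from ATCC, cultured per ATCC guidelines and confirmed mycoplasma-free by staining. Viability read by Alamar blue after 72 h exposure. IC50 in μM with 95% confidence interval by nonlinear regression, from at least three independent experiments run in duplicate. Doxorubicin served as positive control.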

Test [2] concerns MRC5. Put plainly: Cytotoxicity against human MRC5 cells assessed as cell growth inhibition after 72 hrs by alamar blue assay. Particulars: MRC5, 72 h. It counts as cell-based. Put shortly:
as §1
(Resazurin is reduced to fluorescent resorufin, in cell work by metabolically active cells.)

The test system of test [3] is HepG2. Briefly: Cytotoxicity against human HepG2 cells assessed as cell growth inhibition after 72 hrs by alamar blue assay. It counts as functional, cell-based. Particulars: HepG2, 72 h. Put shortly:
as §1

For test [4], the system named is HCT-116. Briefly: Cytotoxicity against human HCT116 cells assessed as cell growth inhibition after 72 hrs by alamar blue assay. Particulars: HCT-116, 72 h. The format is functional, cell-based. Put shortly:
as §1

Test [5] deals with MCF7. Put plainly: Cytotoxicity against human MCF7 cells assessed as cell growth inhibition after 72 hrs by alamar blue assay. The format is functional, cell-based. Particulars: MCF7, 72 h. Put shortly:
as §1

The test system of test [6] is SF-295. Put plainly: Cytotoxicity against human SF295 cells assessed as inhibition of cell viability after 69 hrs by MTT assay. As to conditions: SF-295, 69 h. The format is functional, cell-based.
Test [7] has as its system MDA-MB-435. Briefly: Cytotoxicity against human MDA-MB-435 cells assessed as inhibition of cell viability after 69 hrs by MTT assay. The format is functional, cell-based. As to conditions: MDA-MB-435, 69 h. On the technique in general: Formazan colour is commonly taken as a measure of viable cells.
For test [8], the system named is HCT-8. Put plainly: Cytotoxicity against human HCT8 cells assessed as inhibition of cell viability after 69 hrs by MTT assay. The format is functional, cell-based. Particulars: HCT-8, 69 h.

What is called pIC50 is the negative decadic logarithm of the IC50, by convention in mol/L.

pIC50: −log10 of the molar value.

As for `COc1ccc2c(c1)c(=O)cc1c3c(cc4c(c32)OCO4)CCN1C`, the pIC50 in test [1], in test [2], in test [3], in test [4] and in test [5] was under 5.00 in each case.
For `COc1cc2c(cc1OC)[C@H](O)[C@@H]1c3c(cc4c(c3-2)OCO4)CC[N+]1(C)[O-]` (stereo not given in full), the pIC50 is 5.80 in test [6]; 5.02 in test [1]; 5.14 in test [7]; under 5.00 in test [2]; under 5.00 in test [3]; 5.72 in test [8]. Moreover, the pIC50 was 5.04 in test [4] and under 5.00 in test [5].
`COc1cc2c(cc1OC)[C@H](O)[C@@H]1c3c(cc4c(c3-2)OCO4)CCN1C`: the pIC50 in test [6] was 5.85; in test [1], 5.32; in test [7] it was 4.91; in test [2] it was under 5.00; in test [3], 5.30; in test [8] it was 5.85. Moreover, the pIC50 in test [4] and in test [5] was under 5.00 in each case.
On to `COc1cc2c(cc1OC)[C@@H](O)[C@@H]1NCCc3cc4c(c-2c31)OCO4`, for which the negative-log IC50 (pIC50) in test [1] is 5.70; in test [2], under 5.00; in test [3], 5.04; in test [4], 5.40; in test [5] it was 5.00.
For `COc1cc2c(cc1OC)-c1c3c(cc4c1[C@H](C2)N(C)CC4)OCO3` [DICENTRINE] the same measures were 5.43, under 5.00, under 5.00, 5.06 and under 5.00.
The matching figures for `COc1cc2c(=O)cc3c4c(cc5c(c4c2cc1OC)OCO5)CCN3C`: under 5.00, under 5.00, under 5.00, under 5.00 and under 5.00.
The matching figures for `COC1=C[C@@]23CCN(C)[C@@H](Cc4cc(O)c(OC)cc42)C3=CC1=O`: under 5.00, under 5.00, under 5.00, under 5.00 and under 5.00.
Regarding `COc1cc2c(cc1OC)-c1c3c(cc4ccnc(c14)C2=O)OCO3` [DICENTRINONE], the pIC50 in test [1], in test [2], in test [3], in test [4] and in test [5] was under 5.00 throughout.
Regarding `COc1ccc(OC)c(OC)c1` [1,2,4-TRIMETHOXYBENZENE], the negative-log IC50 (pIC50) in test [1], in test [2], in test [3], in test [4] and in test [5] was under 5.00 each time.
As to `COc1cccc2c1C(=O)c1c(O)c3c(c(O)c1C2=O)C[C@@](O)(C(=O)CO)C[C@@H]3O[C@H]1C[C@H](N)[C@H](O)[C@H](C)O1` [DOXORUBICIN], the pIC50 is 7.40 in test [1], 5.62 in test [2], 7.40 in test [3] and 6.52 in test [4].

These data come from ChEMBL document CHEMBL4334473, “Structure-Based Molecular Networking for the Target Discovery of Oxahomoaporphine and 8-Oxohomoaporphine Alkaloids from Duguetia surinamensis” (J Nat Prod, 2019).
